Assay results taken from PubChem BioAssay AID588804 (The Scripps Research Institute Molecular Screening Center, 2011).
Activity calls are given as the source filed them.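 The calls were made as follows: active = In either cell panel, a half-cytotoxic dose CC50 of 5 µM or lower marks a compound as cytotoxic; inactive = Both panels show CC50 exceeding 5 µM.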

Assay: cytotoxicity in Neuro-2A cells, dose response, cytotoxicity control for PME-1 inhibitor project, cell-based, WST-1 absorbance, serum-free and serum media (AID 588804)
Details: Neuro-2A viability, 48 h
In short: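 Benchmarks: Compound-free cells as high control, no-cell wells as low | System: Neuro-2A murine neuroblastoma cells | Detection: WST-1 conversion to formazan, absorbance readout | Measure: % surviving cells and CC50 from three-parameter sigmoidal fit | Timing: Cells grown 36 h before dosing, 48 h compound exposure at 37 °C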

SMILES	CC50 (with serum)	CC50 (without serum)
CC[C@@]1(c2ccc(C)cc2)C(=O)N(C(=O)OC(C)C)N1C(=O)OC(C)C	> 10 µM (inactive)	> 10 µM (inactive)
CC[C@@]1(c2ccc(Cl)cc2)C(=O)N(C(=O)OC)N1C(=O)OC	> 10 µM (inactive)	> 10 µM (inactive)
CCCOC(=O)N1C(=O)[C@@](CC)(c2ccc(C)cc2)N1C(=O)OCCC	> 10 µM (inactive)	> 10 µM (inactive)
